From PubChem
MrgX1 antag = human MrgX1 receptor antagonism, primary screen | Q96LB2 | MRGX1-HEK293 calcium flux, Fluo-4, BAM8-22 antagonism; hits give low values | B-score at 10 µM | 1.3% of 310,000 active | AID 588676;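 active = calcium-response B-score plate-corrected more than 3 library SD below zero, starting fluorescence within 5 deviations, no agonist response on first addition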;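 note: peak minus trough fluorescence over baseline after final BAM8-22 challenge near maximal dose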
Target sequence (Q96LB2 whole entry, looked up): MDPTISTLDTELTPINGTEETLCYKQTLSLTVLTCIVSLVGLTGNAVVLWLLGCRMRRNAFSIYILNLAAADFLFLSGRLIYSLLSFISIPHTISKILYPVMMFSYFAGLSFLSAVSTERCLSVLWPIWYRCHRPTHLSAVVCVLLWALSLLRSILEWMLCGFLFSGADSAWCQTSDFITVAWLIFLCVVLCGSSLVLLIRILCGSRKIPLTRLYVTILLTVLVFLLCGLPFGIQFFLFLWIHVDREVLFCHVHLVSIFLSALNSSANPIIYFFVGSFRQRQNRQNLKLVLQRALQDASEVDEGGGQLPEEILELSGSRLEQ
RGS4 pot = potentiators or activators of RGS4; B-score at 10 µM; AID 463111; 0.92% of 310,000 active; HEK293 M3R/inducible RGS4, carbachol calcium flux Fluo4; hits give low values;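 active = B-score of the integrated calcium signal more than 4 SD below the library mean, with starting fluorescence not abnormally high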;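 note: negative B-score means reduced calcium response which marks RGS4 activation or potentiation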
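System: HEK293 FlpIn-TREx cells, stable M3R, doxycycline-inducible RGS4. Timing: overnight RGS4 induction, 30 min dye load 37 °C, 20 min compound RT. Also added: carbachol, ECmax concentration. Measured by: Fluo4 fluorescence kinetic imaging of calcium. Evaluation: integrated calcium ratio converted to B score.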
RGS4 block = inhibitors of human RGS4; B-score at 10 µM; HEK293 M3R/RGS4 inducible, Fluo-4 calcium flux; hits give high values; triggered by carbachol at its EC20; 0.45% of 310,000 active; P49798; AID 463165;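 active = B-score, a plate-corrected calcium signal, over three deviations above library mean, with baseline fluorescence within five deviations of library mean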;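 note: RGS4 expression induced by doxycycline in cells with stable M3 receptor; B-score is computed from the integrated fluorescence ratio over baseline after carbachol; higher B-score means a larger calcium signal and so more RGS4 inhibition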
Target sequence (P49798 whole entry, looked up): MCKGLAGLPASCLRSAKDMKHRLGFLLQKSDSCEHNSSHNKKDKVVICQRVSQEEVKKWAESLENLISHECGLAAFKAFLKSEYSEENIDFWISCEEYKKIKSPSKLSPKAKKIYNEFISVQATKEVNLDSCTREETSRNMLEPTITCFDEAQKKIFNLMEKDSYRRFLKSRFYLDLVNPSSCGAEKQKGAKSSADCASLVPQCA
MrgX1 agonist = agonists of human MrgX1 receptor; Q96LB2; MrgX1-HEK293 cells, Fluo-4 calcium fluorescence, agonist mode; hits give high values; B-score at 10 µM; 0.44% of 310,000 active;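 active = calcium response B-score plate-corrected fluorescence ratio at least 3 library SD, with starting fluorescence B-score inside 5 SD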
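Material: MrgX1-expressing HEK293 cells / Dosing: compound as first of three additions / Incubation: overnight seeding, then 1 h dark dye loading / Signal: Fluo-4 NW calcium fluorescence / Evaluation: B-scored fluorescence response ratio / Benchmarks: positive and negative control wells on each plate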
Kir21 block = Kir2.1 (mouse) channel inhibition | B-score at 10 µM | HEK293-Kir2.1, FluxOR thallium flux fluorescence; hits give low values | 0.85% of 310,000 active;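 active = fluorescence ratio B-score at or below minus 3 SD of library scores, with starting-brightness B-score within 2 SD, cut at about -4.2 in these data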;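 note: channel flux triggered by added potassium and thallium sulfate stimulus; B-score of peak minus minimum fluorescence over baseline after thallium stimulus; more negative B-score means stronger Kir2.1 block with less thallium influx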
MrgX1 PAM = allosterically activates human MrgX1 receptor signaling | Q96LB2 | MrgX1-HEK293, Fluo-4 calcium flux, FDSS; hits give high values | B-score at 10 µM | 0.63% of 310,000 active | AID 588675;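 active = plate-corrected calcium response at least 3 library SD above typical, normal starting fluorescence, not activating the receptor alone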;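 note: compound read alongside a low EC10 to EC30 dose of BAM8-22 agonist; peak minus trough fluorescence over baseline measured at the second addition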
MrgX1 ant reconf = reconfirmed antagonist of human MrgX1 receptor signaling. MrgX1-HEK293, BAM8-22 calcium flux, Fluo-4; hits give low values. remaining BAM8-22 calcium response % of control (hits give low values), % at 10 µM. shares compounds with MrgX1 antag. AID 602420. 19% of 2,300 active;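 active = remaining agonist calcium response no higher than 100% minus 3 SD of agonist-only control wells, with starting fluorescence near control levels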;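 note: agonist BAM8-22 given at a near maximal EC90 to ECmax level; peak minus minimum fluorescence divided by baseline after agonist addition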
HEK293 Ca flux = activity in parental HEK293 cells lacking MrgX1 | shares compounds with MrgX1 antag | Fluo-4 calcium fluorescence, FDSS | fluorescence ratio F(max-min)/F0 at 10 µM | 2% of 4,000 active | AID 624111;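 active = duplicate-averaged calcium fluorescence ratio at least three times the standard deviation of buffer wells, a nonspecific response in parental cells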
HEK293 Ca counter = counter-screen for MrgX1 allosteric activators: effect in parental HEK293 cells; shares compounds with MrgX1 antag; parental HEK293 calcium flux, Fluo-4 fluorescence ratio; hits give high values; fluorescence ratio F(max-min)/F0 at 10 µM; 0.4% of 4,000 active;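 active = calcium fluorescence ratio, averaged over duplicates, at least 3 SD of the buffer-well ratio, meaning a nonspecific response in receptor-free cells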;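 note: untransfected parental HEK293 lacking MrgX1 used as counterscreen for MrgX1 allosteric activators; fluorescence change taken during the second addition on a kinetic imager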
HEK293 Ca cntr2 = MrgX1 activator counter-screen hit in parental HEK293 cells; shares compounds with MrgX1 antag; Fluo-4 calcium fluorescence (FDSS); hits give high values; fluorescence ratio F(max-min)/F0 at 10 µM; 8.7% of 4,000 active; AID 624115;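 active = calcium fluorescence ratio at least three times the spread of buffer wells, meaning a non-specific response in parental cells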
* = called active by the depositor; i = inactive; / = no result shown. Sampled rows, rich in hits. Any-hit rate of the full collection: about 4.1%.

SMILES	MrgX1 antag	RGS4 pot	RGS4 block	MrgX1 agonist	Kir21 block	MrgX1 PAM	MrgX1 ant reconf	HEK293 Ca flux	HEK293 Ca counter	HEK293 Ca cntr2
Cc1ccc(NC(=O)CSCC(=O)Nc2cc(C(F)(F)F)ccc2N2CCOCC2)cc1	i	i	i	i	-1.21	i	/	/	/	/
CCOC(=O)N1CCC(N2CCN(S(=O)(=O)c3ccc(C)cc3)CC2)CC1	i	i	i	i	0.45	i	/	/	/	/
O=C(Nc1cccc2c1CCCC2)c1ccncc1	-8.46*	i	i	i	2.85	i	i	i	i	i
COC1OC(COC(=O)c2ccccc2)C(OC(=O)c2ccccc2)C1OC(=O)c1ccccc1 (centres undefined)	-5.49*	i	i	i	-1.38	i	i	i	i	i
COc1ccc(SCCc2nnc(-c3ccccc3)o2)cc1	-7.8*	i	i	i	-0.64	i	i	i	i	i
Cc1cc(NC(=O)COC(=O)[C@@H](NS(=O)(=O)c2ccccc2)C(C)C)no1	i	i	i	i	-1.05	i	/	/	/	/
O=C1CN(S(=O)(=O)c2ccc(Br)cc2)c2ccccc2N1	i	i	i	i	-0.48	i	/	/	/	/
COc1ccc(NC(=O)/C=C/c2ccco2)cn1	i	i	i	i	2.35	i	/	/	/	/
COc1ccc(CNC(=O)OCCN2CCN(Cc3ccccc3)CCC2=O)cc1	-4.85*	i	i	i	-1.51	i	i	i	i	i
CCSc1nnc(-c2ccncc2)n1Cc1ccccc1	-6.51*	i	i	i	1.45	i	i	i	i	i
COc1ccc(N2CCN(C(=O)Cn3nnc(-c4cccs4)n3)CC2)cc1	-5.17*	i	i	i	0.83	i	i	i	i	i
CN(C)Cc1c(O)ccc2ccccc12	i	i	i	i	0.69	i	/	/	/	/
S=C(NCc1ccccc1)NCc1cccc(Cl)c1	i	i	i	i	-3.1	i	/	/	/	/
Cn1cc(CNC(=O)C2CCC(=O)N(Cc3ccccc3F)C2)cn1 (centres undefined)	-4.74*	i	i	i	-0.86	i	i	i	i	i
COc1ccc(Cc2ccc(OC)c(N)c2)cc1N	-5.5*	i	i	i	0.49	i	i	i	i	i
COCCCNC(=O)c1cccc(NC(=O)c2ccccc2)c1	-5.57*	i	i	i	-0.24	i	82.9%*	i	i	i
Cc1c(C(=O)N2CCCCC2)c(S(=O)(=O)N2CCN(c3ccc(F)cc3)CC2)c(C)n1C	i	i	i	i	-0.69	i	/	/	/	/
CN1/C(=C\C(=O)COC(=O)c2nccnc2N)C(C)(C)c2ccccc21	i	i	i	i	0.97	i	/	/	/	/
CC(C)(C)c1ccc(OCC(O)CNC(=O)c2ccccc2C(=O)O)cc1 (centres undefined)	i	i	i	i	-0.63	i	/	/	/	/
Cc1nc2ccccc2n1CC(=O)N/N=C\C=C\c1ccccc1	i	i	i	i	0.47	i	/	/	/	/
